Measurements pooled from the literature.
Compare with care: the assays were run in different laboratories. pIC50: −log10 of the molar value.
Cell line: UACC-257
Effect on: cell growth or viability

| Structure (SMILES) | method | tested at | quantity | value |
| --- | --- | --- | --- | --- |
| COc1ccc(-c2ccc(-c3ccc(C(=N)N)nc3)s2)cc1Cl | SRB |  | GI50 | 1.88 µM |
| O=C1NCCc2[nH]c(-c3ccncc3)cc21 |  |  | pIC50 | < 5.00 |
| O=C1Nc2ccccc2C1=NNc1nnc2n1N=C(c1ccccc1)CS2 | SRB | 10 µM | inhibition | 11% |
| COc1cc(-c2ccc(-c3ccc(C(=N)N)nc3)s2)cc(OC)c1OC | SRB |  | GI50 | 2.15 µM |
| O=C1NC(=NCc2cccs2)S/C1=C\c1ccc2ncccc2c1 |  |  | pIC50 | < 5.00 |
| COc1ccc(C(=O)/C=C/c2cc3c(cc2Br)OCO3)cc1S(N)(=O)=O | SRB | 10 µM | inhibition | 36% |
| NC(=O)c1cc(Cl)ccc1NC(=O)COc1ccccc1 |  |  | GI50 | > 100 µM |
| COc1ccc(C(=O)/C=C/c2cccc(Cl)c2Cl)cc1S(N)(=O)=O | SRB | 10 µM | inhibition | 65% |
| COc1ccc(C2=Nn3c(NN=C4C(=O)Nc5ccc(Cl)cc54)nnc3SC2)cc1 | SRB | 10 µM | inhibition | 27% |
